# According to PubChem BioAssay:
# Activity calls are given as the source filed them.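 How the source made its calls, unless noted: active means inhibition at or above 50% at 10 µM; inactive means inhibition below 50%.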
# Tests used:
# [1] = inhibitors of TNFa-induced NFkB p65 translocation, primary screen, imaging, HUVEC, MLSMR starter and 10KST1 sets (AID 438;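 active means inhibition above 20% together with a positive visual image hit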;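 further: compound added about 3h40 before a 20 min TNFalpha stimulation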;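 on inhibition: signal is the nuclear over cytoplasmic p65 intensity ratio per well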); conditions: HUVEC TNFa-induced p65 nuclear translocation; cell count: measured here: nuclei count (cytotoxicity indicator), at 2.08 µM; inhibition: at 2 µM, stronger effect = higher value, 0% TNFa-plus-vehicle, 100% no-TNFa wells
# [2] = reduction of polyQ htt aggregates in cells – imaging, exon1htt(103Q)mCFP cells, high-content imaging, primary screen (AID 483;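 active means visual image review flags a hit and inhibition of aggregation exceeds 20%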;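 further: compound exposure lasted 3 days before fixation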;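 on nuclei count: percent of the per-plate median nuclei count of sample wells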); conditions: exon1htt(103Q)mCFP cell line, aggregate imaging, at 2 µM; inhibition of aggregation: stronger effect = higher value; nuclei count: measured here: cell count, toxicity
# [3] = endothelial E-selectin expression blockers – imaging, HUVEC, immunofluorescence, MLSMR starter and 10KST1 sets, primary screen (AID 487;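 active means visually confirmed hit in the image check and inhibition above 20%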;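 on inhibition: signal is fraction of cell area covered by stained E-selectin grains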;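 on nuclei count: 100% = median nuclei count of all wells on the same plate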); conditions: HUVEC TNFalpha-induced E-selectin immunofluorescence imaging, at 2 µM; inhibition: stronger effect = higher value; nuclei count: measured here: cell number, toxicity
# [4] = target: Voltage-gated potassium channel subunit beta-2 (Rattus norvegicus) (UniProt P62483); test: inhibitors of rat Kvbeta2 reductase activity – biochemical, NADPH fluorescence, primary screen (AID 622;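 active means fluorescence slope higher than the sample average by over 3 SD, cut at about -0.22 in these data, passing the limit was not always enough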;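 further: slope of raw intensity against log time taken from 70 to 1610 s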); conditions: recombinant KvBeta, 4-cyanobenzaldehyde reduction, at 10 µM, stronger effect = higher value
# [5] = target: Voltage-gated potassium channel subunit beta-2 (Rattus norvegicus) (UniProt P62483); test: enhancers of rat Kvbeta2 NADPH turnover – biochemical, NADPH fluorescence, primary screen (AID 623;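 active means NADPH fluorescence slope more negative than the mean of all samples by about 3 SD, 99.7% confidence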;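 further: fluorescence intensity change per second fitted from 20 to 320 s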); conditions: Recombinant KvBeta, NADPH fluorescence decrease slope, 10 min; at 10 µM; stronger effect = lower value
# [6] = target: Muscarinic acetylcholine receptor M4 (Homo sapiens) (UniProt P08173); test: M4-linked GIRK flux change, two-sided – cell-based, HEK293 M4/GIRK, thallium flux, BTC-AM, M4 allosteric agonist project, primary screen (AID 625;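 active means fluorescence slope after compound addition differing from the mean of all tested samples at 99.7% confidence, mostly higher but some lower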;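 further: thallium influx through GIRK channels coupled to M4 in HEK293 cells with BTC-AM dye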); conditions: at 10 µM, actives lie on both sides
# How it was run: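 assay system = HEK293 cells with M4 receptor and GIRK channels | medium = pH 7.3 thallium assay buffer | doses = 10 µM final, single point | timing = cells overnight at 37 °C, BTC-AM loading 1 h, reads 2 min total | signal = BTC-AM fluorescence, 1 Hz kinetic reads | read-out = post-addition slope, 15–24 s, of baseline-normalized fluorescence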
# [7] = blockers of RIG-like receptor reporter activation – cell-based, Sendai virus stimulus, luciferase, 10K MLSCN set, TLR/RLR signaling modifier project, primary screen (AID 602276); conditions: HEK293 RL24 IRF3 luciferase reporter, at 10 µM, stronger effect = higher value;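 further: firefly luciferase from ISG56 promoter only with Renilla not read in this screen; 0% = Sendai virus plus DMSO and 100% = medium plus DMSO without virus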
# [8] = TLR3 IRF3 reporter activation blockers – cell-based, poly I:C stimulus, luciferase, 10K MLSCN set, primary screen (AID 602277;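 active means inhibition of the reporter signal at or above 50%; inactive means inhibition below 50%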); conditions: HEK293-TLR3 RL24 IRF3 luciferase reporter, at 10 µM, stronger effect = higher value
# Muscarinic acetylcholine receptor M4 (Homo sapiens), sequence (P08173 whole entry, looked up): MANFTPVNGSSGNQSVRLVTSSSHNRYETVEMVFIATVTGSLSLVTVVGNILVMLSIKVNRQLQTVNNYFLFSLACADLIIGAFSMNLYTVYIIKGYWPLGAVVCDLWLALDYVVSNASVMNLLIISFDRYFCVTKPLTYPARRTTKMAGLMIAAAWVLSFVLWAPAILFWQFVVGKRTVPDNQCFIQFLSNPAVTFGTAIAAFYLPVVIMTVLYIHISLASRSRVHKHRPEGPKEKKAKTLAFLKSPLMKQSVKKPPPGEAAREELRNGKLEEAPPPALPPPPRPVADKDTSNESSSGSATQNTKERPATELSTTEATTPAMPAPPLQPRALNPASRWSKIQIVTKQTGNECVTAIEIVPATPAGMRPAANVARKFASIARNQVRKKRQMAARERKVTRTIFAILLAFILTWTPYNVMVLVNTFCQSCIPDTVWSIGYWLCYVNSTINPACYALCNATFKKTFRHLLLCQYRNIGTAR
# Voltage-gated potassium channel subunit beta-2 (Rattus norvegicus), sequence (P62483 whole entry, looked up): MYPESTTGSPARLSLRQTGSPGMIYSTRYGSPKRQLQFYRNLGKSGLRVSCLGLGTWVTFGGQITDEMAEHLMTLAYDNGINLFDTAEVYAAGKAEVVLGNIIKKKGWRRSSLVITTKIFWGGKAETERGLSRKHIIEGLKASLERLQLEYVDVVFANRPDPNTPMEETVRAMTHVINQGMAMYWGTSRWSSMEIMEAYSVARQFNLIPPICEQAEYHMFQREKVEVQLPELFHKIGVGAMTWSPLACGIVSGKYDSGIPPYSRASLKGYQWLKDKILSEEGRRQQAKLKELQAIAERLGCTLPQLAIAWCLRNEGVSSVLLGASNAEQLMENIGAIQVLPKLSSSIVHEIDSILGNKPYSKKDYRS
SMILES,cell count [1],inhibition [1],inhibition of aggregation [2],nuclei count [2] [%],inhibition [3],nuclei count [3] [%],fluorescence slope [4],NADPH fluorescence slope [5],fluorescence slope [6],inhibition [7],inhibition [8]
c1ccc(-c2nnc(CN3CCC4(CC3)OCCO4)o2)cc1,407,-6.8% (inactive),15.2% (inactive),70.5,-27% (inactive),118,-0.596 (inactive),1.6e-05 (inactive),0.0059 (inactive),8.62% (inactive),10.2% (inactive)
O=C(CCN1CCOCC1)Nc1cccc(Br)c1,354,-5.1% (inactive),-9.3% (inactive),134,-70.3% (inactive),125,-0.409 (inactive),9.1e-05 (inactive),0.00691 (inactive),16.1% (inactive),15.9% (inactive)
CN(CC(=O)N1CCN(c2ccccn2)CC1)S(=O)(=O)c1ccc2ccccc2c1,395,0.9% (inactive),1.9% (inactive),115,-109% (inactive),119,-0.478 (inactive),-7e-05 (inactive),0.00469 (inactive),4.05% (inactive),4.08% (inactive)
O=C(Nc1ccc(Cc2ccncc2)cc1)C1CC1,447,2.9% (inactive),-6.1% (inactive),100,-33.5% (inactive),118,-0.605 (inactive),2.8e-05 (inactive),0.00686 (inactive),7.94% (inactive),15.6% (inactive)
COc1cc(OC)cc(C(=O)NCCN2CCOCC2)c1,633,-11.2% (inactive),-0.4% (inactive),94.3,-24.5% (inactive),108,-0.573 (inactive),1.5e-05 (inactive),0.00526 (inactive),7.36% (inactive),9.91% (inactive)
CCOC(=O)C1C(=O)NC(SCC(=O)Nc2nccs2)=C(C#N)C1c1ccccc1OCC (stereo not given),605,-27.7% (inactive),-20.6% (inactive),120,20.7% (inactive),104,-0.454 (inactive),-3.1e-05 (inactive),0.00515 (inactive),19.6% (inactive),20.1% (inactive)
CCCn1c2c(c(O)c(C(=O)Nc3ccc(C)cn3)c1=O)CCCC2,483,9.8% (inactive),-6.3% (inactive),96.3,-7.5% (inactive),91.3,-0.546 (inactive),-6e-05 (inactive),0.00777 (inactive),6.86% (inactive),10.7% (inactive)
CCN(CC)S(=O)(=O)c1ccc(N2CCCC2)c(C(=O)OCC(=O)/C(C#N)=C(\C)N)c1,560,-16% (inactive),6.5% (inactive),98.3,8.4% (inactive),101,-0.428 (inactive),6.6e-05 (inactive),0.00583 (inactive),15.9% (inactive),24.1% (inactive)
COc1ccc(N2CCC(CNS(=O)(=O)c3cccc(C(F)(F)F)c3)C2)cc1 (stereo not given),385,5.3% (inactive),30.1% (active),92.1,-33.3% (inactive),132,-0.494 (inactive),-0.000248 (inactive),0.00389 (inactive),7.7% (inactive),2.96% (inactive)
CC(Oc1ccc(Br)cc1)C(=O)N1CCc2ccccc21 (stereo not given),406,6.3% (inactive),22.4% (inactive),104,-97.2% (inactive),119,-0.486 (inactive),5.9e-05 (inactive),0.00581 (inactive),-4.76% (inactive),-9.35% (inactive)
O=c1c2c3c(sc2n2cnnc2n1CCc1ccccc1)CCCC3,660,-1.4% (inactive),3.7% (inactive),99.9,-171% (inactive),130,-0.543 (inactive),-2.6e-05 (inactive),0.00413 (inactive),2.46% (inactive),2.39% (inactive)
CCOc1ccccc1C1CC(=O)NC(SCC)=C1C#N (stereo not given),465,-13% (inactive),18.7% (inactive),84.4,-10% (inactive),130,-0.326 (inactive),-7.3e-05 (inactive),0.00457 (inactive),9.15% (inactive),17.5% (inactive)
COc1cc(C2C(C(=O)c3ccc(C)o3)=C(O)C(=O)N2c2cc(C)on2)cc(Br)c1O (stereo not given),724,-16.4% (inactive),-2.8% (inactive),109,-127% (inactive),118,-0.518 (inactive),-3e-05 (inactive),0.00505 (inactive),13.3% (inactive),19.1% (inactive)
Cc1ccc(-c2[nH]nc3c2C(c2ccc(OC(=O)N4CCOCC4)cc2)C(C#N)=C(N)O3)cc1 (stereo not given),742,10.8% (inactive),0.2% (inactive),97.7,-39.7% (inactive),104,-0.577 (inactive),-4.2e-05 (inactive),0.00718 (inactive),4.48% (inactive),9.32% (inactive)
Cc1c(NC(=O)CN2c3cccc4cccc(c34)S2(=O)=O)c(=O)n(-c2ccccc2)n1C,721,-7.1% (inactive),1.4% (inactive),103,-119% (inactive),141,-0.442 (inactive),-2.5e-05 (inactive),0.00478 (inactive),8.89% (inactive),15.5% (inactive)
O=S(=O)(c1ccc2c(c1)OCCO2)N(Cc1ccc(F)cc1)Cc1nnc(-c2cccs2)o1,383,-21.4% (inactive),-14.7% (inactive),106,-14.4% (inactive),119,-0.543 (inactive),-0.000116 (inactive),0.00797 (inactive),13.3% (inactive),26.7% (inactive)
Cc1ccccc1NS(=O)(=O)c1ccc(NC(=O)c2ccco2)cc1,349,1.1% (inactive),5.8% (inactive),94.7,-24.6% (inactive),119,-0.587 (inactive),1.9e-07 (inactive),0.00578 (inactive),15.3% (inactive),13.6% (inactive)
O=C(c1ccc(S(=O)(=O)N2CCOCC2)cc1)N1CCc2ccccc2C1,401,-1% (inactive),-27.5% (inactive),103,-103% (inactive),118,-0.469 (inactive),-1.3e-05 (inactive),0.00485 (inactive),25.2% (inactive),18.8% (inactive)
CCCN(CCO)Cc1cccc(Br)c1,492,-1.1% (inactive),7.9% (inactive),93.6,-109% (inactive),109,-0.437 (inactive),2.5e-05 (inactive),0.00547 (inactive),14.5% (inactive),19.3% (inactive)
Cc1c(NC(=O)c2cnn3c2NC(c2ccco2)CC3C(F)(F)F)c(=O)n(-c2ccccc2)n1C (stereo not given),436,-1% (inactive),2.9% (inactive),101,-27.3% (inactive),115,-0.557 (inactive),-2.6e-05 (inactive),0.00692 (inactive),15.2% (inactive),18.8% (inactive)
O=C(C1CCN(S(=O)(=O)Cc2ccccc2)CC1)N1CCN(c2ncccn2)CC1,354,-9.2% (inactive),0.1% (inactive),67,34.3% (inactive),96.8,-0.431 (inactive),-0.000431 (inactive),0.00525 (inactive),-3.88% (inactive),-4.47% (inactive)
CCn1ncc(C2=NOC(C(=O)NCc3ccccc3)C2)c1C (stereo not given),309,-20.8% (inactive),-64.1% (inactive),2.2,-53.2% (inactive),105,-0.446 (inactive),3.3e-05 (inactive),0.00637 (inactive),17.4% (inactive),73.3% (active)
COC(=O)COc1ccc(C(=O)OC)cc1,384,5% (inactive),9.9% (inactive),100,-33.2% (inactive),102,-0.456 (inactive),1.1e-05 (inactive),0.00492 (inactive),6.44% (inactive),10.8% (inactive)
Cc1cc(NC(=O)CCC(=O)N(CCc2ccccc2)C(C(=O)NC2CCCC2)c2ccco2)no1 (stereo not given),592,-7.5% (inactive),-11.5% (inactive),102,6.8% (inactive),101,-0.483 (inactive),0.000137 (inactive),0.00558 (inactive),4.62% (inactive),19.1% (inactive)
Cc1cc(=O)oc2cc(Oc3ncccn3)ccc12,476,2.4% (inactive),9% (inactive),93.1,-29.9% (inactive),111,-0.427 (inactive),-1.6e-05 (inactive),0.00578 (inactive),-6.46% (inactive),-5.6% (inactive)
